AP complement = orthogonal test for alternative complement pathway inhibitors; Human serum alternative complement pathway, LPS-coated ELISA, C3 deposition; tested in compound mixtures; inhibition, % at 5 µM; hit rate 0.08% among 62,000;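 active means inhibition above 30% in each of the two pooled mixtures holding the compound, so the lower value exceeds 30%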;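 further: 0% = serum in Mg-EGTA without compound and 100% = EDTA serum blank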
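Medium: diluted human serum in Mg2+-EGTA GVB++. Assay system: human serum complement alternative pathway, C3 deposition onto LPS. Also added: Plate-bound LPS. Technique: Anti-C3 ELISA, OD 450 nm. Measure: percent inhibition. Incubation: 1 h at 37 °C. Dosing: 5 µM each compound, pools of ten, 50 µM per pool.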
Ec RNAP inh = blocks E. coli RNA polymerase transcription; fluorescence transcription assay; AID 559; hit rate 0.2% among 62,000; inhibition, %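 (tested at 10 µM)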; P0A8V2; in the data active means inhibition above about 20%;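 further: 0% = enzyme without compound and 100% = no enzyme blank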
HEK293 NFkB inh = inhibitors of the PMA/ionomycin-induced NF-kB reporter in HEK293 cells. HEK-293 NF-kB luciferase reporter, luminescence. inhibition, % at 3 µM. hit rate 0.21% among 62,000;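 active means inhibition above the mean of all tested compounds plus 3 SD, cut at about 40% in these data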;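 further: 0% = stimulated DMSO wells and 100% = 10 µM reference inhibitor 5653914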
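Material: HEK-293 cells with stable firefly luciferase reporter driven by four HIV NF-kB elements / Also added: PMA plus ionomycin mix as NF-kB-activating stimulus / Compound dosing: 3 µM once, 0.30% DMSO / Times: 1 h pretreatment, 16 h stimulation, 37 °C / Signal: luminescence / Evaluation: per-plate % inhibition versus controls / Benchmarks: DMSO and 10 µM reference inhibitor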
D1 allo mod = allosterically modulates the human D1 dopamine receptor; HEK293 D1, CRE-luciferase, dopamine EC30 potentiation; actives deviate in either direction; B-score at 10 µM; hit rate 5.9% among 58,000; P21728;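 active means luminescence count or its row- and column-corrected plate score outside the 99.7% band of the plate's sample wells, on either side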
Target sequence (P21728 whole entry, looked up): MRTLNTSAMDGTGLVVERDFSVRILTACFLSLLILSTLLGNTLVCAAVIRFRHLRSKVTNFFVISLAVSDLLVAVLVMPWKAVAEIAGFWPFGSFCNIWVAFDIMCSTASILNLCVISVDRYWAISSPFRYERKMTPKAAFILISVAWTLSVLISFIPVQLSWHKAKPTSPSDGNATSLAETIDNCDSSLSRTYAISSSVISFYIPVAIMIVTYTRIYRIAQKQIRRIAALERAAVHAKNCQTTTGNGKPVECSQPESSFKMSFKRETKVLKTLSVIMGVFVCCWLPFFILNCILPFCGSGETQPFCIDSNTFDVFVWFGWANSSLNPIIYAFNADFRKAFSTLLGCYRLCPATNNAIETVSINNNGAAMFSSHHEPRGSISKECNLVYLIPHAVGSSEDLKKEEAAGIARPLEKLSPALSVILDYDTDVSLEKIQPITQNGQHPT
hDAT+cocaine = modulates human dopamine transporter uptake under cocaine. Q01959. LLC-PK1 hDAT cells, [14C]-dopamine uptake with cocaine IC80; actives deviate in either direction. B-score at 10 µM. hit rate 1.3% among 110,000. AID 449768;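 active means Z score or B-score, a plate-position-corrected score, falls beyond the plate's 99.7% confidence bounds, in either direction; inactive means both scores lie inside the 99.7% bounds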;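 further: scored against the spread of the other compound wells on the same plate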
D1 PAM confirm = D1 receptor (human) allosteric modulation, confirmed; HEK293 D1 CRE-luciferase, dopamine EC30 potentiation; active compounds read high; AID 642; hit rate 88% among 2,200; shares compounds with D1 allo mod; luminescence at 10 µM;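 active means luminescence in either of two replicates above the same-plate mean plus 3 SD of the low-dose dopamine control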
D1 no dopamine = activates D1 CRE-luciferase signal without dopamine present. hit rate 0.8% among 1,900. luminescence at 10 µM. HEK293 D1 CRE-luciferase, luminescence, no dopamine; active compounds read high. shares compounds with D1 allo mod; in the data active means luminescence above about 3900
Isoprot counter = counter-screen for D1 modulators: isoproterenol response in HEK293 cells. shares compounds with D1 allo mod. HEK293 D1 CRE-luciferase, isoproterenol EC30 counter-screen. calls only at 10 µM. hit rate 63% among 2,200. AID 647;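 active means luminescence in either replicate above plate mean of wells with a partly effective reference agonist dose plus 3 SD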;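 further: isoproterenol raises cAMP through native beta-adrenoceptor Gs so signal bypasses D1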
Numbers without * were called inactive; i = inactive; nt = not tested or not shown; + = active, no number. Shown is part of a subset that was picked to be rich in hits.

SMILES | AP complement | Ec RNAP inh | HEK293 NFkB inh | D1 allo mod | hDAT+cocaine | D1 PAM confirm | D1 no dopamine | Isoprot counter
O=C(COc1ccccc1CNCc1ccccc1)Nc1ccccc1 | nt | nt | nt | nt | 0.38 | nt | nt | nt
O=C(Cc1ccccc1)Nc1nonc1NC(=O)c1ccccc1 | 2 | -3 | 14 | 4.1* | -0.21 | 8752* | 1296 | +
O=C(c1cccs1)N(Cc1ccco1)c1nc(-c2ccc(F)cc2)cs1 | nt | nt | nt | nt | -0.29 | nt | nt | nt
CC(Oc1ccc(Cl)cc1Cl)C(=O)NCCCn1ccnc1 (stereo unspecified) | -2 | 8 | 18 | nt | 0.18 | nt | nt | nt
Nc1nncn1C(=O)CCCOc1ccc(Cl)cc1Cl | -12 | 7 | 14 | 1 | 0.04 | nt | nt | nt
COC(=O)CN(c1ccc(OC)cc1)S(=O)(=O)c1ccc(OC)c(OC)c1 | 10 | 8 | 9 | 3* | 0.36 | 10376* | 1508 | +
COC(=O)c1ccccc1NC(=O)CN1CCC(n2nnc3cc(C)ccc32)CC1 | 9 | 5 | 12 | nt | nt | nt | nt | nt
COc1ccc(C(=O)Nc2cc(OC)nc(OC)n2)cc1 | nt | nt | nt | nt | 0.29 | nt | nt | nt
CCCc1nc(NCc2ccncc2)c2nnn(Cc3ccccc3F)c2n1 | 1 | 7 | 20 | 6.9* | -4.2* | 7368* | 1464 | i
CC1(C)CC[C@@]23CC[C@]4(C)[C@@](OC2=O)(C3C1)[C@H]1O[C@H]1C1[C@@]2(C)CC[C@H](O)C(C)(C)C2CC[C@]14C (stereo partly specified) | nt | nt | nt | nt | -0.1 | nt | nt | nt
COc1ccc(C(CC(=O)N2CCCC2)c2c(OC)cc(OC)c3c(-c4ccccc4)cc(=O)oc23)cc1 (stereo unspecified) | nt | nt | nt | nt | 1.1 | nt | nt | nt
O=C(OCCN1C(=O)c2ccccc2C1=O)c1cc(S(=O)(=O)N2CCOCC2)ccc1F | 23 | 2 | 10 | 12* | -0.6 | 9428* | 1532 | +
C=CCSC1=C(C#N)C(c2cccc(OC)c2)CC(=O)N1 (stereo unspecified) | nt | nt | -5 | -0.24 | -1.1 | nt | nt | nt
CCCCn1c(=O)[nH]c(=O)c2c1nc(COC(=O)c1c(C)noc1C)n2CCC | 8 | -4 | 13 | 6.2* | 1.4 | 14616* | 1628 | +
COc1ccc(C(=O)CSc2nc3nc(C)cc(C)n3n2)cc1OC | 9 | 4 | 12 | 11* | 1.2 | 20980* | 1924 | +
CCOc1ccc(N(CC(=O)OC)S(=O)(=O)c2ccc(OC)c(OC)c2)cc1 | -3 | 0 | 16 | 3.6* | 1.3 | 12916* | 1768 | +
Cn1c(SCc2ccon2)nc2ccccc2c1=O | nt | nt | 15 | 5.9* | -0.25 | 6248* | 1464 | i
O=C1COc2ccccc2N1Cc1ccccc1Cl | 4 | 5 | 26 | 4.9* | -1.3 | 7968* | 1540 | i
Cc1c2c(nc3c(C(=O)NC4CCCC4)cnn13)CCCC2 | -5 | 6 | 3 | 5* | 0.37 | 11564* | 1764 | +
COc1ccc(OC)c(C2C=C(c3ccc(C)c(C)c3)Nc3nnnn32)c1 (stereo unspecified) | 12 | -4 | 16 | 3.9* | 2.2 | 6516* | 1816 | i
CN1CCN(C2=CC(=O)OC23CCCCC3)CC1 | nt | nt | nt | nt | 0.85 | nt | nt | nt
Cc1cccc(C2CC(c3ccc(Cl)cc3)Nc3nc(N)nn32)c1 (stereo unspecified) | 0 | 5 | -4 | 2 | 1.3 | nt | nt | nt
CCC1(C)Cc2c(C#N)c(N)sc(=S)c2CO1 (stereo unspecified) | nt | 6 | nt | 20* | 0.86 | 18368* | 1660 | +
CC(C)COC(=O)C1C2C=CC3(CN(C4CCCC4)C(=O)C13)O2 (stereo unspecified) | 12 | 14 | 3 | -0.61 | 1.3 | nt | nt | nt
CCN(CC)S(=O)(=O)c1cccc(C(=O)Nc2nc3cc4c(cc3s2)OCCO4)c1 | 6 | 7 | 6 | nt | 0.089 | nt | nt | nt
SMILES | AP complement | Ec RNAP inh | HEK293 NFkB inh | D1 allo mod | hDAT+cocaine | D1 PAM confirm | D1 no dopamine | Isoprot counter
COc1cccc(CN2C(=O)[C@@H]3Cc4c([nH]c5ccccc45)C(C)(C)N3C2=O)c1 | nt | nt | nt | nt | 1 | nt | nt | nt
NC(=O)[C@H]1CC2(CC(c3cccc(NC(=O)COc4ccc(Cl)cc4)c3)=NO2)CN1C(=O)Cc1ccc([N+](=O)[O-])cc1 (stereo partly specified) | nt | nt | nt | nt | -0.33 | nt | nt | nt
O=C(NCN1C(=O)C2C3C=CC(C3)C2C1=O)OC1CCCCC1 (stereo unspecified) | 8 | 2 | -8 | 1 | -0.5 | nt | nt | nt
CC1CCN(c2nnc(N)s2)CC1 | -2 | 7 | 0 | 2.8* | -0.47 | 4832 | 944 | i
O=S(=O)(c1ccc(F)cc1)N1CCN(c2ncnc3c2cnn3-c2ccccc2)CC1 | -1 | 6 | 9 | nt | -1 | nt | nt | nt
Cn1c(=O)c2c(nc(SCCCC#N)n2Cc2ccccc2F)n(C)c1=O | 10 | -3 | 12 | 5.2* | 0.049 | 15976* | 1696 | i
Nc1nc(-c2cccs2)c(NC(=O)c2ccccc2)s1 | 20 | -1 | 19 | 6* | 1.8 | 14100* | 1740 | +
CC(=O)Nc1c(NCC(C)C)c2ccccc2oc1=O | nt | nt | nt | nt | -1.4 | nt | nt | nt
COc1ccc(CN(C(=O)c2ccco2)c2ccc(C)cc2)cc1OC | 3 | 8 | 9 | 10* | 0.77 | 22164* | 1620 | +
CCc1nc2ccccc2c(C(=O)OC2CCOC2=O)c1C (stereo unspecified) | 17 | 1 | 8 | 5.4* | 0.047 | 11292* | 1608 | +
CCCc1nc2oc3c(NCc4ccccn4)ncnc3c2c2c1COC(C)(C)C2 | 0 | 4 | 17 | 16* | nt | 19424* | nt | +
COC(=O)[C@@H]1C[C@H]1[C@@H](NC(=O)c1cc(C)on1)c1ccccc1 | nt | nt | nt | nt | 0.13 | nt | nt | nt
CCCNC(=O)NC(C)C12CC3CC(CC(C3)C1)C2 (stereo unspecified) | nt | nt | nt | nt | -0.4 | nt | nt | nt
COC(=O)/C=c1/sc2nc3ccccc3n2c1=O | 17 | 8 | -1 | 0.56 | -0.76 | nt | nt | nt
COc1ccc(-c2cc(=O)oc3c(C)c(O)c(CN(C)C)cc23)cc1 | 3 | 8 | 6 | 3.6* | 0.37 | 9264* | 1600 | i
CCOC(=O)c1ccc2c(c1)nc(SCc1cn3ccsc3n1)n2CC | 6 | 3 | 9 | 13* | 1 | 23916* | 1828 | +
Cc1cccc(Cn2c(N(C)Cc3ccccc3)nc3c2c(=O)[nH]c(=O)n3C)c1 | 24 | 6 | 5 | 8* | -0.97 | 19408* | 1708 | +
CCn1c(SCC(=O)OC)nc2sc3c(c2c1=O)CCC3 | 21 | 0 | nt | 16* | -0.23 | 16808* | 1576 | +
CCn1c(SCC(N)=O)nnc1-c1ccco1 | -2 | 11 | 8 | -1 | 0.054 | nt | nt | nt
COc1ncnc2c1oc1nc(C(C)C)c3c(c12)CC(C)(C)OC3 | 1 | -1 | 18 | 8.7* | -0.85 | 20880* | 1744 | +
C=CCc1c(C)nc(SC)nc1Nc1ccc(C(=O)O)cc1 | 13 | 6 | 7 | 8.2* | 0.055 | 11532* | nt | i
COc1cccc(C2CC(C(F)(F)F)n3ncc(C(=O)NCC4CCCO4)c3N2)c1 (stereo unspecified) | 2 | 16 | -7 | 1.2 | 0.97 | nt | nt | nt
